Experimental data taken from PubChem BioAssay.
Activity calls are given as the source filed them.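 Rule for the calls: active = primary screen active whose calcium signal fell more than 3 SD beyond the full-serotonin control mean in both duplicate plates; inactive = the rest.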

Test: serotonin-gated TRPC4 signal block – cell-based, second counter screen, HEK293 TRPC4/5HT1a, Fluo-4, counter-screen for TRPC4 inhibitor project, confirmation (AID 434978);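 for outcome: serotonin given first at submaximal then at maximal dose after compound preincubation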
Conditions: Fluo-4 calcium flux, at 10 µM, serotonin added to trigger calcium flux; active compounds read high
How it was run: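 benchmarks = ECmax serotonin wells | material = HEK293 line stably carrying TRPC4 plus 5HT1a receptor | incubation = compound 110 s, submaximal serotonin 110 s, ECmax serotonin read 110 s | technique = kinetic Fluo-4 fluorescence readout of calcium flux | probe or stimulus = serotonin, a submaximal addition followed by a maximal (ECmax) addition | repeats = duplicate plates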

Question: For `O=C1/C(=C\c2cc(Cl)c(O)c(Cl)c2)SC(=S)N1Cc1ccccc1`, which outcome is on record?
Answer: The outcome was “inactive”.

Question: For `COc1ccc(C(=O)NC(=S)NNC(=O)c2c(-c3ccccc3)noc2C)cc1`, which outcome is on record?
Answer: The outcome was “inactive”.

Question: With `O=C(c1sc2ccccc2c1Cl)N(Cc1ccco1)C1CCS(=O)(=O)C1` (stereo not given) as the compound, how does the outcome read?
Answer: Its outcome is “inactive”.

Question: With `Cc1cc(-c2ccc(C)c(S(=O)(=O)NCCCN(Cc3ccccc3)C(C)C)c2)on1` as the compound, how does the outcome read?
Answer: Its outcome is “inactive”.

Question: For `CCc1nc(NCCc2ccccn2)c2nnn(Cc3ccccc3F)c2n1`, which outcome is on record?
Answer: The outcome was “inactive”.

Question: With `CN(C)CCCN(C(=O)c1ccc(S(=O)(=O)N2CCCc3ccccc32)cc1)c1nc2ccc(F)cc2s1` as the compound, how does the outcome read?
Answer: The outcome was “inactive”.

Question: Which outcome does the source give for `CSCCC(NS(=O)(=O)c1ccc2c(c1)c(=O)n(C)c(=O)n2C)C(=O)NC1CCN(Cc2ccccc2)CC1` (stereo not given) here?
Answer: Its outcome is “inactive”.

Question: With `CCC1(c2ccc(F)cc2)NC(=O)N(CC(=O)c2cc(C)n(C3CC3)c2C)C1=O` (stereo not given) as the compound, how does the outcome read?
Answer: Its outcome is “inactive”.

Question: With `CN(C)CCCN(C(=O)c1ccc(C(=O)c2ccccc2)cc1)c1nc2ccc(F)cc2s1` as the compound, how does the outcome read?
Answer: Its outcome is “inactive”.

Question: With `Cc1ccc(-n2cc(CNCC3CC(=O)N(C4CC4)C3)c(-c3cccc(C)c3)n2)cc1` (stereo not given) as the compound, how does the outcome read?
Answer: Its outcome is “inactive”.

Question: Which outcome does the source give for `CC1CCCN(CCCNC(=O)c2ccc3c(c2)N(Cc2ccccc2F)C(=O)c2ccccc2S3(=O)=O)C1` (stereo not given) here?
Answer: Its outcome is “inactive”.

Question: Which outcome does the source give for `Cc1nc(/N=C(\N)NC(=O)NC2CCCCC2)nc2ccccc12` here?
Answer: The outcome was “inactive”.

Question: With `COc1ccc(C(CNC(=O)c2cccc(NS(=O)(=O)c3ccc(C)c(F)c3)c2)N(C)C)cc1` (stereo not given) as the compound, how does the outcome read?
Answer: The outcome was “inactive”.

Question: Which outcome does the source give for `CCN1CCN(c2ccc(S(=O)(=O)N3CCCCC3)cc2NC(=O)COc2ccccc2)CC1` here?
Answer: The outcome was “inactive”.

Question: With `CCCN(CCC)CCCNC(=O)C1CCN(S(=O)(=O)c2cccc3nsnc23)CC1` as the compound, how does the outcome read?
Answer: The outcome was “inactive”.

Question: Which outcome does the source give for `c1ccc(Nc2nc(Nc3ccccc3)nc(N3CCNCC3)n2)cc1` here?
Answer: Its outcome is “inactive”.

Question: Which outcome does the source give for `CN(C)C(CNc1ncnc2sc3c(c12)CCCC3)c1ccco1` (stereo not given) here?
Answer: The outcome was “inactive”.

Question: Which outcome does the source give for `CC(=O)Nc1ccc(CN2CCCC(C(=O)c3cccc(C(F)(F)F)c3)C2)cc1` (stereo not given) here?
Answer: Its outcome is “inactive”.

Question: Which inhibition does the source give for `NCCCn1c(C(=O)c2cc(Cl)c(N)c(Cl)c2)c2ccccc2[n+]1[O-]` here?
Answer: The inhibition was 14% (active).

Question: Which outcome does the source give for `CCN1CCN(c2c(Cl)cccc2NC(=O)c2ccc3nsnc3c2)CC1` here?
Answer: The outcome was “inactive”.

Question: With `COc1ccc(-c2cc(C(=O)NCC(c3ccccc3)N(C)C)c3ccccc3n2)cc1OC` (stereo not given) as the compound, how does the outcome read?
Answer: The outcome was “inactive”.

Question: Which outcome does the source give for `O=C(c1sc2ccccc2c1Cl)N(Cc1cccs1)C1CCS(=O)(=O)C1` (stereo not given) here?
Answer: Its outcome is “inactive”.

Question: With `O=S(=O)(c1ccccc1)c1nnn2c1nc(NC1CCN(Cc3ccccc3)CC1)c1cc(Cl)ccc12` as the compound, how does the outcome read?
Answer: Its outcome is “inactive”.

Question: For `CCCc1c(O)nc(SCCN(CCC)CCC)[nH]c1=O`, which outcome is on record?
Answer: The outcome was “inactive”.

Question: For `O=C(CCc1ccccc1)NNC(=S)NC(=O)c1ccc(Cl)cc1`, which outcome is on record?
Answer: The outcome was “inactive”.

Question: For `CCCCN(C)CCCNC(=O)CN1N=C(c2ccc(Cl)cc2)CCC1=O`, which outcome is on record?
Answer: The outcome was “inactive”.

Question: With `CC1(C)CC(=O)c2cc(C(=O)NCc3ccco3)c(=O)n(-c3ccc(Cl)cc3)c2C1` as the compound, how does the outcome read?
Answer: Its outcome is “inactive”.

Question: For `CCOC(=O)C1CCCN(C(c2ccccn2)c2c(C)[nH]c3ccccc23)C1` (stereo not given), which outcome is on record?
Answer: The outcome was “inactive”.

Question: For `O=C(Nc1nnc(-c2ccccc2Cl)o1)c1nc2ccccc2s1`, which outcome is on record?
Answer: The outcome was “inactive”.

Question: Which outcome does the source give for `CCCCC(c1nnnn1CC1CCCO1)N1CCN(c2nc3ccccc3s2)CC1` (stereo not given) here?
Answer: The outcome was “inactive”.

Question: With `c1ccc2c(c1)CCN(c1ncnc3c1[nH]c1ccccc13)C2` as the compound, how does the outcome read?
Answer: Its outcome is “inactive”.

Question: With `COc1ccc(C(CNCC(=O)Nc2ccccc2F)N(C)C)cc1` (stereo not given) as the compound, how does the outcome read?
Answer: The outcome was “inactive”.

Question: With `O=S(=O)(c1ccc(Cl)cc1)N1CCN2CCCC2C1` (stereo not given) as the compound, how does the outcome read?
Answer: Its outcome is “inactive”.

Question: With `COc1cc(OC)c(CN2CCC(Cc3ccccc3)CC2)cc1Br` as the compound, how does the outcome read?
Answer: The outcome was “inactive”.

Question: For `CCOC(=O)C1(CCOc2ccccc2)CCN(Cc2ccc(NC(C)=O)cc2)CC1`, which outcome is on record?
Answer: The outcome was “inactive”.

Question: Which outcome does the source give for `O=C(C1CCCN(Cc2ccccc2)C1)N1CCc2ccccc2C1` (stereo not given) here?
Answer: Its outcome is “inactive”.

Question: With `Cc1csc2c(N3CCN(C(=S)Nc4ccc(F)cc4F)CC3)ncnc12` as the compound, how does the outcome read?
Answer: Its outcome is “inactive”.

Question: For `Cc1ccc(C2(O)CN(c3ccccc3C)C3=[N+]2CCS3)cc1` (stereo not given), which outcome is on record?
Answer: Its outcome is “inactive”.

Question: Which outcome does the source give for `CCn1cc(CN2CCCC(C(=O)Nc3ccc(-c4nc5ccccc5[nH]4)cc3)C2)c(C)n1` (stereo not given) here?
Answer: The outcome was “inactive”.

Question: Which outcome does the source give for `CN(C)C(CNC(=S)Nc1cccc(Cl)c1)c1cccnc1` (stereo not given) here?
Answer: The outcome was “inactive”.
